Results gathered from unrelated publications.
Lines come from different studies, so protocols differ.
Target: Aurora kinase C (AURKC, Homo sapiens, UniProt Q9UQB9)

Structure (SMILES) | observed | mode | technique | tested at | quantity | result
CCN(CC)c1ccc(C2=NNC(=O)CC2C)cc1[N+](=O)[O-] (centres unmarked) | enzyme activity | inhibitor |  | 10 µM | remaining activity | 122%
Cc1sc(C(=O)NC2COC2)cc1-n1cc(NC(=O)Nc2c(F)cccc2Cl)cn1 | enzyme activity | inhibitor |  | 10 µM | remaining activity | 104%
CS(=O)(=O)CCNCc1ccc(-c2ccc3ncnc(Nc4ccc(OCc5cccc(F)c5)c(Cl)c4)c3c2)o1 | cell-free assay |  |  | 0.5 µM | remaining signal | 90.9%
Cc1ccc(NC(=O)c2ccc(C)c(C(F)(F)F)c2)cc1C#Cc1nn(C2CCC(O)CC2)c2ncnc(N)c12 (centres unmarked) | cell-free assay |  |  | 10 µM | remaining signal | 101%
O=C1Nc2ccc(Cl)cc2C1=Cc1cc(Cl)c(O)c(Cl)c1 | cell-free assay |  |  | 0.5 µM | remaining signal | 78.6%
CCC(=O)N[C@@H]1CC[C@H](C(=O)N(C)c2ccc(-c3nc4ccccc4o3)cc2)C1 | cell-free assay |  | competition with immobilised ligand | 1 µM | remaining binding | 100%
COc1cc2ncnc(Nc3ccc(Oc4ccccc4)cc3C)c2cc1OC | enzyme activity | inhibitor |  | 1 µM | inhibition | 1%
O=c1c2ccccc2[nH]c(=S)n1CCN1CCC(=C(c2ccc(F)cc2)c2ccc(F)cc2)CC1 | enzyme activity | inhibitor |  | 0.5 µM | remaining activity | 99.4%
CS(=O)(=O)NCC[C@H](NC(=O)c1cncc2c1cnn2-c1ccc(F)cc1)c1ccnc(S(C)(=O)=O)c1 | cell-free assay |  | competition with immobilised ligand | 1 µM | remaining binding | 92%
COc1cc2nccc(Oc3ccc(NC(=O)c4c5n(n(-c6ccc(F)cc6)c4=O)CCCC5)cc3)c2cc1OC | enzyme activity | inhibitor |  | 0.1 µM | inhibition | 24%
CC1=C(C#N)[C@@H](c2ccc3[nH]nc(C)c3c2)C(C#N)=C(c2ccc(Cl)cc2)N1 | cell-free assay |  | competition with immobilised ligand | 1 µM | remaining binding | 100%
COc1cc(Cl)c(C(=O)N[C@@H](CN[C@H]2CC[C@@H](N)CC2)Cc2ccc(C#N)cc2)cc1-c1ccc(CN[C@H](C)c2ccc(C)cc2)o1 | enzyme activity | inhibitor |  | 1 µM | remaining activity | 94%
CNc1cccc2cc(C(=O)Nc3ccc(C(=O)O)cc3)c(=O)[nH]c12 | enzyme activity | inhibitor |  | 10 µM | inhibition | -7.3%
CC(C)(C)c1nc(-c2cccc(NS(=O)(=O)c3c(F)cccc3F)c2F)c(-c2ccnc(N)n2)s1 | enzyme activity | inhibitor | radiometric | 1 µM | remaining activity | 92%
CCC(=N\O)/C(C)=C/c1ccc(F)cc1 | cell-free assay |  | competition with immobilised ligand | 1 µM | remaining binding | 80%
Cc1cnc(NC2CCOCC2)nc1-n1cnc(C(=O)NC(CN)c2cc(F)cc(Cl)c2)c1 (centres unmarked) | enzyme activity | inhibitor | radiometric | 1 µM | remaining activity | 67%
CC(C)CC(=O)N1CCc2nc(-c3ccc(Br)cc3)nc(N(C)Cc3ccccc3)c2C1 | cell-free assay |  | competition with immobilised ligand | 0.1 µM | remaining binding | 100%
C=CC(=O)Nc1cc(Nc2nccc(Nc3cc(Cl)c(F)cc3C(C)(C)O)n2)c(OC)cc1N1CC[C@@H](N(C)C)C1 | enzyme activity | inhibitor |  | 1 µM | inhibition | 6%
O=C(NS(=O)(=O)c1ccc(NCC2CCOCC2)c([N+](=O)[O-])c1)c1ccc(N2CCN(Cc3ccc(C(F)(F)F)cc3-c3ccc(Cl)cc3)CC2)cc1Oc1cnc2[nH]ccc2c1 | cell-free assay |  | competition with immobilised ligand | 1 µM | remaining binding | 97%
CCN(CC)CCNC(=O)c1c(C)[nH]c(/C=C2\C(=O)Nc3ccc(Cl)cc32)c1C | enzyme activity | inhibitor |  | 0.5 µM | remaining activity | 74.7%
